Laboratory results as given in ChEMBL document CHEMBL3085660, “Synthesis and evaluation of new coumarin-pyridine hybrids with promising anti-osteoporotic activities” (Eur J Med Chem, 2013).
Calls of active or inactive are those of the source. The calls are words filed in the database; no cut-off is given here.

Assays:
[1] = Increase in osteoblastogenesis in mouse Calvarial cells assessed as increase in BMP-2 gene expression at 10 nM by quantitative RT-PCR method relative to untreated-control; assay type: functional, Calvarial cell
Outline: (§1)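 Transcripts of Runx-2, BMP-2 and COL-1 in primary mouse calvarial osteoblasts after compound treatment measured by qPCR, with GAPDH as internal control. Results expressed as fold change over untreated cells.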

[2] = Increase in mineralization in mouse Calvarial cells assessed as mineralized nodule formation at 10 nM after 21 days using alizarin red-S staining by spectrophotometry relative to untreated-control; assay type: functional, Calvarial cell
[3] = Increase in osteoblastogenesis in mouse Calvarial cells assessed as increase in Runx-2 gene expression at 10 nM by quantitative RT-PCR method relative to untreated-control; assay type: functional, Calvarial cell; outline: as §1
Calvarial cell [4] = test: Induction of osteoblast differentiation in mouse Calvarial cells assessed as increase in alkaline phosphatase activity at 10 nM after 48 hrs by spectrophotometry relative to control; assay type: functional, cell-based
Outline: (§2)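 Neonatal mouse calvarial osteoblasts trypsinized at 70–80% confluence, 2 × 10³ cells/well, treated 48 h in differentiation medium (α-MEM, 10% FCS, 10 mM β-glycerophosphate, ascorbic acid), 1 pM to 1 µM. Cells PBS-washed, freeze-thawed (−80 °C then 37 °C, 30 min each). ALP measured with p-nitrophenylphosphate at 405 nm. Mean ± S.D. of three independent experiments versus untreated control.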

Calvarial cell [5] = test: Induction of osteoblast differentiation in mouse Calvarial cells assessed as increase in alkaline phosphatase activity at 1 to 100 pM after 48 hrs by spectrophotometry relative to control; assay type: functional, cell-based; outline: as §2
[6] = Increase in mineralization in mouse Calvarial cells assessed as mineralized nodule formation at 1 pM after 21 days using alizarin red-S staining by spectrophotometry relative to untreated-control; assay type: functional, Calvarial cell
[7] = Increase in osteoblastogenesis in mouse Calvarial cells assessed as increase in Runx-2 gene expression at 100 pM by quantitative RT-PCR method relative to untreated-control; assay type: functional, Calvarial cell; outline: as §1
[8] = Increase in mineralization in mouse Calvarial cells assessed as mineralized nodule formation at 100 pM after 21 days using alizarin red-S staining by spectrophotometry relative to untreated-control; assay type: functional, Calvarial cell
[9] = Increase in osteoblastogenesis in mouse Calvarial cells assessed as increase in COL1 gene expression at 100 pM by quantitative RT-PCR method relative to untreated-control; assay type: functional, Calvarial cell; outline: as §1
Calvarial cell [10] = test: Induction of osteoblast differentiation in mouse Calvarial cells assessed as increase in alkaline phosphatase activity at 100 pM to 1 uM after 48 hrs by spectrophotometry relative to control; assay type: functional, cell-based; outline: as §2
[11] = Increase in osteoblastogenesis in mouse Calvarial cells assessed as increase in BMP-2 gene expression at 100 pM by quantitative RT-PCR method relative to untreated-control; assay type: functional, Calvarial cell; outline: as §1
[12] = Increase in osteoblastogenesis in mouse Calvarial cells assessed as increase in BMP-2 gene expression at 1 uM by quantitative RT-PCR method relative to untreated-control; assay type: functional, Calvarial cell; outline: as §1
[13] = Increase in mineralization in mouse Calvarial cells assessed as mineralized nodule formation at 1 uM after 21 days using alizarin red-S staining by spectrophotometry relative to untreated-control; assay type: functional, Calvarial cell
Calvarial cell [14] = test: Induction of osteoblast differentiation in mouse Calvarial cells assessed as increase in alkaline phosphatase activity at 10 nM to 1 uM after 48 hrs by spectrophotometry relative to control; assay type: functional, cell-based; outline: as §2

Structure (SMILES): CCOC(=O)c1c(C)nc2c(c1-c1cc(C(C)CC)c3oc(=O)c(C(=O)OC)cc3c1)C(=O)CCC2 (centres undefined)
- fold change (FC) [1]: 4.8
- fold change (FC) [2]: 3
- fold change (FC) [3]: 5.2
- Activity (Calvarial cell [4]): Active

Structure (SMILES): CCOC(=O)c1c(C)nc2c(c1-c1cc(C(C)CC)c3oc(=O)c(C(=O)OCC)cc3c1)C(=O)CC(C)(C)C2 (centres undefined)
- Activity (Calvarial cell [5]): Active
- fold change (FC) [6]: 2

Structure (SMILES): CCOC(=O)c1cc2cc(-c3c(C(=O)OC)c(C)nc4c3C(=O)CCC4)cc(C(C)CC)c2oc1=O (centres undefined)
- fold change (FC) [7]: 5
- fold change (FC) [8]: 3.5
- fold change (FC) [9]: 3.1
- Activity (Calvarial cell [10]): Active
- fold change (FC) [11]: 2.4

Structure (SMILES): CCOC(=O)c1c(C)nc(C)c(C(=O)OCC)c1-c1cc(C)c2oc(=O)c(C(=O)OC)cc2c1
- fold change (FC) [12]: 2.5
- fold change (FC) [13]: 2
- Activity (Calvarial cell [14]): Active
